Measurements published in ChEMBL document CHEMBL5724801, “EUbOPEN Chemogenomics Library - Multiplex” (2024).
“And” between values parts separate entries of the source, which are not always exact repeats. Identical values can stand only once.

Tests used:
Format in all cases: toxicity, cell-based
[1] = system: Fibroblast; assay: Multiplex assay against human fibroblast
Procedure, shortened: (§1)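 Values for tubulin, mitochondrial-mass and membrane-permeability phenotypes are per cents of cells with healthy nuclei. These cells were identified by CellPathfinder machine-learning gating of live cells that had been stained at seeding with Hoechst33342, BioTracker Green Microtubule Cytoskeleton Dye, MitoTracker Red and Annexin V Alexa Fluor 680 and imaged on a CQ1 microscope at 37°C and 5% CO2 after compound addition. The gating first set Hoechst high-intensity objects apart from normal cells, then split normal cells into healthy, pyknosed or fragmented nuclei, and pyknosed cells into mitotic or apoptotic.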

[2] = system: U2OS; assay: Multiplex assay against U2OS; conditions: human; procedure, shortened: as §1
[3] = system: HEK-293T; assay: Multiplex assay against HEK293T; conditions: human; procedure, shortened: as §1
[4] = 12 h, 1 µM, compound concentration 1 uM
[5] = 12 h, 10 µM, compound concentration 10 uM
[6] = 24 h, 1 µM, compound concentration 1 uM
[7] = 24 h, 10 µM, compound concentration 10 uM
[8] = 48 h, 1 µM, compound concentration 1 uM
[9] = 48 h, 10 µM, compound concentration 10 uM

SMILES: Cc1cc(Nc2ncc(Cl)c(Nc3ccccc3S(=O)(=O)C(C)C)n2)c(OC(C)C)cc1C1CCNCC1 [CERITINIB]
- Population Apoptotic (%) [1, 4]: 11.76% and 21.15%
- Population Fragmented Nuclei (%) [1, 4]: 7.37% and 5.85%
- Population Healthy Nuclei (%) [1, 4]: 53.46% and 68.78%
- Population Hoechst High Intensity Objects (%) [1, 4]: 0%
- Population Membrane Permeable-Phenotype (%) [1, 4]: 4.31% and 0.71%
- Population Mitochondria Different-Phenotype (%) [1, 4]: 43.1% and 31.21%
- Population Mitotic Cells (%) [1, 4]: 88.24% and 78.85%
- Population Normal (%) [1, 4]: 100%
- Population Pyknosed Nuclei (%) [1, 4]: 39.17% and 25.37%
- Population Tubulin-Different-Phenotype (%) [1, 4]: 63.79% and 60.99%
- Total Cell Count [1, 4]: 217 and 205
- Population Apoptotic (%) [1, 5]: 42.37% and 52.35%
- Population Fragmented Nuclei (%) [1, 5]: 13.51% and 3.96%
- Population Healthy Nuclei (%) [1, 5]: 22.7% and 22.28%
- Population Hoechst High Intensity Objects (%) [1, 5]: 0%
- Population Mitochondria Different-Phenotype (%) [1, 5]: 7.14% and 6.67%
- Population Mitotic Cells (%) [1, 5]: 57.63% and 47.65%
- Population Normal (%) [1, 5]: 100%
- Population Pyknosed Nuclei (%) [1, 5]: 63.78% and 73.76%
- Population Tubulin-Different-Phenotype (%) [1, 5]: 38.1% and 77.78%
- Total Cell Count [1, 5]: 185 and 202
- Population Apoptotic (%) [1, 6]: 20% and 32.43%
- Population Fragmented Nuclei (%) [1, 6]: 9.43% and 7.69%
- Population Healthy Nuclei (%) [1, 6]: 68.03% and 74.52%
- Population Hoechst High Intensity Objects (%) [1, 6]: 0%
- Population Membrane Permeable-Phenotype (%) [1, 6]: 4.22% and 0%
- Population Mitochondria Different-Phenotype (%) [1, 6]: 29.52% and 27.74%
- Population Mitotic Cells (%) [1, 6]: 80% and 67.57%
- Population Normal (%) [1, 6]: 100%
- Population Pyknosed Nuclei (%) [1, 6]: 22.54% and 17.79%
- Population Tubulin-Different-Phenotype (%) [1, 6]: 62.05% and 63.23%
- Total Cell Count [1, 6]: 244 and 208
- Population Apoptotic (%) [1, 7]: 65.28% and 58.33%
- Population Fragmented Nuclei (%) [1, 7]: 19.9% and 22.16%
- Population Healthy Nuclei (%) [1, 7]: 43.37% and 59.28%
- Population Hoechst High Intensity Objects (%) [1, 7]: 0%
- Population Mitochondria Different-Phenotype (%) [1, 7]: 12.94% and 7.83%
- Population Mitotic Cells (%) [1, 7]: 34.72% and 41.67%
- Population Normal (%) [1, 7]: 100%
- Population Pyknosed Nuclei (%) [1, 7]: 36.73% and 18.56%
- Population Tubulin-Different-Phenotype (%) [1, 7]: 37.65% and 81.74%
- Total Cell Count [1, 7]: 196 and 194
- Population Fragmented Nuclei (%) [1, 8]: 13.85% and 7.43%
- Population Healthy Nuclei (%) [1, 8]: 77.7% and 84.65%
- Population Hoechst High Intensity Objects (%) [1, 8]: 0%
- Population Membrane Permeable-Phenotype (%) [1, 8]: 1.74% and 1.75%
- Population Mitochondria Different-Phenotype (%) [1, 8]: 11.74% and 9.94%
- Population Mitotic Cells (%) [1, 8]: 88% and 50%
- Population Normal (%) [1, 8]: 100%
- Population Pyknosed Nuclei (%) [1, 8]: 8.45% and 7.92%
- Population Tubulin-Different-Phenotype (%) [1, 8]: 36.09% and 50.88%
- Total Cell Count [1, 8]: 296 and 202
- Population Apoptotic (%) [1, 9]: 73.33% and 50%
- Population Fragmented Nuclei (%) [1, 9]: 20.63% and 58.73%
- Population Healthy Nuclei (%) [1, 9]: 71.43% and 38.1%
- Population Hoechst High Intensity Objects (%) [1, 9]: 0%
- Population Mitotic Cells (%) [1, 9]: 26.67% and 50%
- Population Normal (%) [1, 9]: 100%
- Population Pyknosed Nuclei (%) [1, 9]: 7.94% and 3.17%
- Population Tubulin-Different-Phenotype (%) [1, 9]: 31.85% and 58.33%
- Total Cell Count [1, 9]: 189
- Population Apoptotic (%) [2, 4]: 28.57% and 18.75%
- Population Fragmented Nuclei (%) [2, 4]: 3.31% and 3.57%
- Population Healthy Nuclei (%) [2, 4]: 78.68% and 58.33%
- Population Hoechst High Intensity Objects (%) [2, 4]: 0%
- Population Membrane Permeable-Phenotype (%) [2, 4]: 17.76% and 17.35%
- Population Mitotic Cells (%) [2, 4]: 71.43% and 81.25%
- Population Normal (%) [2, 4]: 100%
- Population Pyknosed Nuclei (%) [2, 4]: 18.01% and 38.1%
- Population Tubulin-Different-Phenotype (%) [2, 4]: 40.65% and 72.45%
- Total Cell Count [2, 4]: 272 and 168
- Population Apoptotic (%) [2, 5]: 77.85% and 68.91%
- Population Fragmented Nuclei (%) [2, 5]: 0.93% and 0.8%
- Population Healthy Nuclei (%) [2, 5]: 3.43% and 4%
- Population Hoechst High Intensity Objects (%) [2, 5]: 0%
- Population Membrane Permeable-Phenotype (%) [2, 5]: 36.36% and 80%
- Population Mitochondria Different-Phenotype (%) [2, 5]: 0%
- Population Mitotic Cells (%) [2, 5]: 22.15% and 31.09%
- Population Normal (%) [2, 5]: 100%
- Population Pyknosed Nuclei (%) [2, 5]: 95.64% and 95.2%
- Population Tubulin-Different-Phenotype (%) [2, 5]: 72.73% and 60%
- Total Cell Count [2, 5]: 321 and 125
- Population Apoptotic (%) [2, 6]: 29.58% and 27.12%
- Population Fragmented Nuclei (%) [2, 6]: 2.58% and 2.73%
- Population Healthy Nuclei (%) [2, 6]: 77.08% and 65.03%
- Population Hoechst High Intensity Objects (%) [2, 6]: 0.29% and 0%
- Population Membrane Permeable-Phenotype (%) [2, 6]: 4.09% and 6.72%
- Population Mitotic Cells (%) [2, 6]: 70.42% and 72.88%
- Population Normal (%) [2, 6]: 99.71% and 100%
- Population Pyknosed Nuclei (%) [2, 6]: 20.34% and 32.24%
- Population Tubulin-Different-Phenotype (%) [2, 6]: 29% and 47.06%
- Total Cell Count [2, 6]: 350 and 183
- Population Apoptotic (%) [2, 7]: 83.51% and 81.55%
- Population Fragmented Nuclei (%) [2, 7]: 1.89% and 2.42%
- Population Healthy Nuclei (%) [2, 7]: 6.6% and 14.52%
- Population Hoechst High Intensity Objects (%) [2, 7]: 0%
- Population Membrane Permeable-Phenotype (%) [2, 7]: 23.81% and 50%
- Population Mitochondria Different-Phenotype (%) [2, 7]: 9.52% and 5.56%
- Population Mitotic Cells (%) [2, 7]: 16.49% and 18.45%
- Population Normal (%) [2, 7]: 100%
- Population Pyknosed Nuclei (%) [2, 7]: 91.51% and 83.06%
- Population Tubulin-Different-Phenotype (%) [2, 7]: 71.43% and 33.33%
- Total Cell Count [2, 7]: 318 and 124
- Population Apoptotic (%) [2, 8]: 50% and 61.97%
- Population Fragmented Nuclei (%) [2, 8]: 3.8% and 3.81%
- Population Healthy Nuclei (%) [2, 8]: 77.4% and 62.38%
- Population Hoechst High Intensity Objects (%) [2, 8]: 0.2% and 0%
- Population Membrane Permeable-Phenotype (%) [2, 8]: 1.55% and 4.58%
- Population Mitotic Cells (%) [2, 8]: 50% and 38.03%
- Population Normal (%) [2, 8]: 99.8% and 100%
- Population Pyknosed Nuclei (%) [2, 8]: 18.8% and 33.81%
- Total Cell Count [2, 8]: 501 and 210
- Population Apoptotic (%) [2, 9]: 89.1% and 93.88%
- Population Fragmented Nuclei (%) [2, 9]: 2.94% and 5.04%
- Population Healthy Nuclei (%) [2, 9]: 46.08% and 53.78%
- Population Hoechst High Intensity Objects (%) [2, 9]: 0%
- Population Mitochondria Different-Phenotype (%) [2, 9]: 7.09% and 10.94%
- Population Mitotic Cells (%) [2, 9]: 10.9% and 6.12%
- Population Normal (%) [2, 9]: 100%
- Population Pyknosed Nuclei (%) [2, 9]: 50.98% and 41.18%
- Population Tubulin-Different-Phenotype (%) [2, 9]: 46.1% and 31.25%
- Total Cell Count [2, 9]: 306 and 119
- Population Apoptotic (%) [3, 4]: 15.93% and 15.13%
- Population Fragmented Nuclei (%) [3, 4]: 1.92% and 4.62%
- Population Hoechst High Intensity Objects (%) [3, 4]: 1.88% and 0.76%
- Population Membrane Permeable-Phenotype (%) [3, 4]: 1.35% and 0%
- Population Mitochondria Different-Phenotype (%) [3, 4]: 32.43% and 80%
- Population Mitotic Cells (%) [3, 4]: 84.07% and 84.87%
- Population Normal (%) [3, 4]: 98.12% and 99.24%
- Population Pyknosed Nuclei (%) [3, 4]: 69.73% and 91.54%
- Population Tubulin-Different-Phenotype (%) [3, 4]: 50% and 80%
- Total Cell Count [3, 4]: 266 and 131
- Population Apoptotic (%) [3, 5]: 30.99% and 76.42%
- Population Fragmented Nuclei (%) [3, 5]: 1.54% and 6.06%
- Population Healthy Nuclei (%) [3, 5]: 2.15% and 0.76%
- Population Hoechst High Intensity Objects (%) [3, 5]: 1.22% and 0%
- Population Membrane Permeable-Phenotype (%) [3, 5]: 0%
- Population Mitotic Cells (%) [3, 5]: 69.01% and 23.58%
- Population Normal (%) [3, 5]: 98.78% and 100%
- Population Pyknosed Nuclei (%) [3, 5]: 96.31% and 93.18%
- Total Cell Count [3, 5]: 329 and 132
- Population Apoptotic (%) [3, 6]: 45.74% and 45.87%
- Population Fragmented Nuclei (%) [3, 6]: 2.55% and 3.68%
- Population Hoechst High Intensity Objects (%) [3, 6]: 0% and 0.73%
- Population Membrane Permeable-Phenotype (%) [3, 6]: 0%
- Population Mitochondria Different-Phenotype (%) [3, 6]: 64.49% and 77.27%
- Population Mitotic Cells (%) [3, 6]: 54.26% and 54.13%
- Population Normal (%) [3, 6]: 100% and 99.27%
- Population Pyknosed Nuclei (%) [3, 6]: 47.08% and 80.15%
- Population Tubulin-Different-Phenotype (%) [3, 6]: 71.01% and 54.55%
- Total Cell Count [3, 6]: 274 and 137
- Population Apoptotic (%) [3, 7]: 64.24% and 88.24%
- Population Fragmented Nuclei (%) [3, 7]: 1.89% and 7.03%
- Population Healthy Nuclei (%) [3, 7]: 2.84% and 0%
- Population Hoechst High Intensity Objects (%) [3, 7]: 0%
- Population Membrane Permeable-Phenotype (%) [3, 7]: 0%
- Population Mitochondria Different-Phenotype (%) [3, 7]: 88.89%
- Population Normal (%) [3, 7]: 100%
- Population Pyknosed Nuclei (%) [3, 7]: 95.27% and 92.97%
- Population Tubulin-Different-Phenotype (%) [3, 7]: 100%
- Total Cell Count [3, 7]: 317 and 128
- Population Apoptotic (%) [3, 8]: 27.27% and 48.81%
- Population Fragmented Nuclei (%) [3, 8]: 2.27% and 3.2%
- Population Healthy Nuclei (%) [3, 8]: 75% and 29.6%
- Population Hoechst High Intensity Objects (%) [3, 8]: 0.21% and 1.57%
- Population Membrane Permeable-Phenotype (%) [3, 8]: 1.38% and 2.7%
- Population Mitochondria Different-Phenotype (%) [3, 8]: 68.6% and 81.08%
- Population Mitotic Cells (%) [3, 8]: 72.73% and 51.19%
- Population Normal (%) [3, 8]: 99.79% and 98.43%
- Population Pyknosed Nuclei (%) [3, 8]: 22.73% and 67.2%
- Population Apoptotic (%) [3, 9]: 62.54% and 87.16%
- Population Fragmented Nuclei (%) [3, 9]: 1.6% and 9.02%
- Population Healthy Nuclei (%) [3, 9]: 7.99% and 9.02%
- Population Hoechst High Intensity Objects (%) [3, 9]: 0%
- Population Membrane Permeable-Phenotype (%) [3, 9]: 0% and 8.33%
- Population Mitochondria Different-Phenotype (%) [3, 9]: 92% and 91.67%
- Population Mitotic Cells (%) [3, 9]: 37.46% and 12.84%
- Population Normal (%) [3, 9]: 100%
- Population Pyknosed Nuclei (%) [3, 9]: 90.42% and 81.95%
- Population Tubulin-Different-Phenotype (%) [3, 9]: 52% and 91.67%
- Total Cell Count [3, 9]: 313 and 133
